# C2C12 statin = suppressors of statin myotoxicity in C2C12 myotubes, primary screen, cell-based, single point, plate reader; C2C12 myotubes + simvastatin, ATP luminescence, 48 h; scaled: DMSO 0, geranylgeraniol control 100; rescue of ATP level, % at 7.49 µM; actives 0.78% (n = 330,000); AID 602340, 2012;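 active means mean ATP rescue above about 67%, or every replicate alone reaching that limit, limit read from the data, passing the limit was not always enough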;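 further: myotubes were challenged with 10 µM simvastatin during compound exposure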
# Xi reactivation = activators of inactive X chromosome reactivation, primary screen, imaging, XiGFP fibroblasts, GFP high-content imaging, set 2 | actives 0.055% (n = 360,000) | XiGFP mouse fibroblasts, % GFP-positive cells imaging, 3 d; cells co-treated with 5-aza-dC sensitizer; scaled so ellipticine positive control = 100% | activation, % at 7.58 µM;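 active means mean normalized replicate activation at least 10% and every replicate at or above 10%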;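 further: 0% = median of on-plate neutral control wells and 100% = ellipticine 6 µM median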
#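 Assay system – SV40-immortalized XiGFP fibroblast cells, line 68-5-11 · Buffer or medium – DMEM supplemented with 5-aza-dC as sensitizing agent · Dosing – one concentration, pinned · Benchmarks – positive control ellipticine, 6 µM final · Times – 3 days compound exposure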
# Cneo AK release = Cryptococcus neoformans cell lysis inducers, primary screen, AK release luminescence, single concentration; AID 651654, 2012; lysis activity, % at 15 µM; actives 0.2% (n = 360,000); C. neoformans lysis, adenylate kinase release luminescence, 4 h; normalised: neutral wells 0, clomiphene wells 100;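 active means mean lysis activity across replicates of at least 80%, whatever share of replicates individually reach that level; inactive means mean lysis activity below 80%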
#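 Signal: Adenylate kinase release luminescence | Assay system: Log-phase Cryptococcus neoformans yeast cells | Input: Cells at 5 × 10^6 per mL | Buffer or medium: Fresh YPD growth medium | Compound: Single dose | Schedule: Static 4 h at 37 °C with compound, 1 h detection | Controls: Clomiphene | Read-out: Luminescence rise reflecting yeast cell lysis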
# DENV2 CPE = inhibitors of DENV2 cytopathic effect, primary screen, cell-based, plate reader, single concentration; DENV2-infected cells, cytopathic effect rescue; actives 1.7% (n = 350,000); CPE inhibition, % at 9.99 µM; in the data active means CPE inhibition above about 20%, passing the limit was not always enough; tested in BHK-21 cells;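 further: 0% = median of neutral control wells and 100% = median of positive control wells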
# * marks the source's active call; other numbers are inactive results; / = no result given. In the library only some 2.1% were active in any assay of this set; here they are far more common.
SMILES,C2C12 statin,Xi reactivation,Cneo AK release,DENV2 CPE
O=C(c1cccc(F)c1)N1C[C@H]2[C@@H](c3ccccc31)[C@H](CO)N2C(=O)c1ccccn1,-13,0,4,-6
C[C@H]1CN([C@@H](C)CO)C(=O)c2cccc(NC(=O)Nc3ccccc3)c2O[C@@H]1CN(C)Cc1ccc(Cl)c(Cl)c1,-31,-1,0,-10
C[C@H]1CN([C@@H](C)CO)C(=O)c2cccc(NS(=O)(=O)c3ccc(F)cc3)c2O[C@@H]1CN(C)Cc1ccc(Cl)c(Cl)c1,37,0,3,23*
Cc1cccc(NC(=O)CN2C(=O)C3CC=CCC3C2=O)c1C (stereo not given),3,0,0,1
C[C@H](CO)N1C[C@H](C)[C@H](CN(C)S(=O)(=O)c2cn(C)cn2)OCCCC[C@H](C)Oc2ccc(NS(=O)(=O)c3cn(C)cn3)cc2C1=O,/,0,2,2
O=C(CC1CC1)N1CC2(C1)[C@H](c1ccccc1)[C@@H](CO)N2C(=O)c1cnccn1,/,0,/,-5
CCCCNC(=S)N/N=C/c1ccc(C#N)cc1,/,1,86*,/
COc1ccc2c3c(n(C)c2c1)[C@@H](CO)N(C(=O)C1CCCC1)CC31CN(C)C1,/,0,/,-5
COc1ccc(COCC23N=C4SCc5ccccc5CN4[C@H](c4ccccc4O2)[C@H]3COC(=O)c2ccccc2)cc1,/,/,2,32*
C[C@@H]1CCCCO[C@@H](CN(C)C(=O)C2CCCCC2)[C@H](C)CN([C@@H](C)CO)C(=O)c2cc(NC(=O)CCCN(C)C)ccc2O1,/,-1,/,/
CCc1ccc(C(C)NC(=S)NCc2ccc(F)cc2)cc1 (stereo not given),-10,1,115*,-3
CCc1ccccc1OCC(=O)NNCC(=O)Nc1cccc(C#N)c1,1,0,-2,41*
C[C@@H]1CN([C@@H](C)CO)C(=O)c2cc(NC(=O)Nc3ccc(F)cc3)ccc2O[C@@H](C)CCCCO[C@H]1CN(C)C(=O)C1CCCCC1,/,0,-2,-4
COCCNC(=O)C(c1ccc(C)o1)N(Cc1ccc(F)cc1)C(=O)Cn1nnc2ccccc21 (stereo not given),18,/,-3,/
COCC(=O)N1C[C@@H](C)[C@H](OC)CN(C)C(=O)c2ccc(NC(=O)C3CCC3)cc2OC[C@H]1C,-5,0,-5,-4
CCN(CC(=O)Nc1c(F)cccc1F)C(=O)c1cccc(S(=O)(=O)NCc2ccccc2)c1,1,0,2,80*
CN(C)CC(=O)Nc1ccc2c(c1)[C@@H]1C[C@@H](CC(=O)NC3CCCCC3)O[C@H](CO)[C@@H]1O2,0,0,1,86*
CCOC(=O)[C@@H]1[C@H]2COc3ccc(Br)cc3[C@@H]2N2C(=O)N(c3ccc(C)cc3)C(=O)[C@]12C,-11,0,3,51*
Cc1ccc(-c2nc(CS(=O)CC(=O)NC3CCCCC3)c(C)o2)cc1 (stereo not given),105*,0,1,-4
CCCN1C[C@H](C)[C@H](OC)CN(C)C(=O)c2ccc(NC(=O)Nc3cccc(F)c3)cc2OC[C@H]1C,/,0,/,25*
CC(=O)Nc1ccc2c(c1)C(=O)N(C)[C@@H]1CC[C@@H](CC(=O)NCCCN3CCOCC3)O[C@@H]1CO2,15,0,3,/
O=C(CN1CCN(C(=O)C2CCC2)CC1)Nc1ccc(F)cc1,5,0,-1,32*
Cc1noc(C)c1S(=O)(=O)Nc1cccc2c1O[C@H](CN(C)C(=O)NC(C)C)[C@H](C)CN([C@@H](C)CO)C2=O,/,0,51,88*
COc1ccc(NC(=O)N(C)[C@H]2C[C@H]3c4[nH]c5ccccc5c4CCN3C(=O)[C@H]2CO)cc1,22,0,1,14
CCCNC(=O)c1ccc(N2CCC3(CC2)CC(c2cccc(Br)c2)=NO3)c(NC(=O)c2cccc(OC)c2)c1,142*,0,-1,-15
SMILES,C2C12 statin,Xi reactivation,Cneo AK release,DENV2 CPE
COC(=O)[C@@]1(Cc2ccc(F)cc2)[C@H]2c3cc(C(=O)N(C)C)n(Cc4ccc(OC(F)(F)F)cc4)c3C[C@H]2CN1C(=O)c1ccccc1,/,0,/,20*
C[C@@H]1CN([C@@H](C)CO)C(=O)c2cc(NS(=O)(=O)c3cccs3)ccc2O[C@@H](C)CCCCO[C@@H]1CN(C)Cc1ccc2c(c1)OCO2,/,0,7,-19
CNC(=O)C1(C)C=CC2(CCCCC2)N1C(=O)OC (stereo not given),-7,0,-2,22*
O=C(CSc1nc2ccccc2c(=O)n1CC1CCCO1)Nc1ccccc1Cl (stereo not given),79*,0,-1,-3
Cc1cc(C(=O)Nc2cccc3c2O[C@H](CN(C)S(=O)(=O)c2ccccc2)[C@H](C)CN([C@H](C)CO)C3=O)n(C)n1,-6,0,90*,-13
CO[C@H]1CN(C)C(=O)c2ccc(NC(=O)C3CC3)cc2OC[C@H](C)N(C(=O)c2ccccc2)C[C@@H]1C,9,0,-22,18
